The results in this text go back to PubChem BioAssay.

A short description of the first assay: yeast TOR pathway reporter LAP4-GFP change – cell-based, cherry picks, flow cytometry, mother/daughter gates, confirmation (AID 2271).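 Further: ratio of sample to DMSO plate mean so 100% equals DMSO level.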 Conditions: S. cerevisiae LAP4-GFP strain, 3 h, measured here: daughter cell gate response, at 10 µM, stronger effect = higher value, 100 means same as DMSO control. The essentials:
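System: Alexa 633-stained baker's yeast GFP-fusion strain / Medium: synthetic complete (SC) yeast growth medium / Doses: compound at 10 µM, single point / Times: 3 h treatment at 30 °C with rotation / Detection: HT flow cytometry, GFP fluorescence channel / Benchmarks: DMSO-only negative wells, rapamycin 400 ng/mL positive wells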
A general note: Flow cytometry measures light scatter and fluorescence of single cells or particles in a stream.
With `Cc1ccc(/C=C/C(=O)c2ccc([N+](=O)[O-])o2)cc1`, the GFP response relative to DMSO was 89.8%.
The same measure, in the same setting: with `CCCN1CCc2c(sc(NC(=S)NC(=O)c3ccccc3)c2C#N)C1` the figure was 107%; with `O=C(CN1CCN(Cc2ccccc2Cl)C1=O)NC1CCCCCCC1`, 97.6%.
Same read-out and setting: the result for `O=c1oc(/C=C/c2ccc([N+](=O)[O-])s2)nc2ccccc12` reads 180%; that for `COc1ccccc1Oc1ccc(S(=O)(=O)N2CCCC2)cc1`, 91%.
On the same count and under the same terms, with `COc1ccc(C(=O)Nc2c(N)nc[nH]c2=O)cc1` the figure was 97.5%; with `Cc1[nH]n(-c2ncc(-c3ccccc3)s2)c(=O)c1C(c1ccc(Cl)cc1)C(C#N)C#N` (stereo not given), 136%; with `COc1ccc(-c2cc3cc(C(=O)O)ccn3c2C(=O)c2ccccc2)cc1`, 106%.
On to `CCOC(=O)c1ccc(NC(=O)CCc2nc(-c3ccc(Cl)cc3)no2)cc1`, for which the GFP response relative to DMSO is 99.2%.
With `CS(=O)(=O)N1N=C(c2ccco2)CC1c1ccc(Br)cc1` (stereo not given), the GFP response relative to DMSO came out at 104%.
The same measure, in the same setting: the result for `O=C(O)c1ccc2c3c(ncnc13)-c1ccccc1C2=O` reads 130%; that for `CCN(CC)C(=O)c1ccc2c3c(cccc13)C(=O)N(CCc1ccc(OC)c(OC)c1)C2=O`, 97.9%; that for `Oc1cccc(/C=N/c2c(-c3ccco3)nc3ccccn23)c1`, 97.9%.
On the same count and under the same terms, the result for `O=C(Nc1nccs1)C(c1ccccc1)N1CCCCC1` (stereo not given) reads 94.2%.
On to `CCN1/C(=C/c2ccc3cc(C)ccc3[n+]2CC)Sc2ccc3sccc3c21`, for which the GFP response relative to DMSO amounted to 155%.
The compound `COCCCN(C(=O)c1ccco1)c1nc(-c2cc(OC)ccc2OC)cs1` showed a GFP response relative to DMSO of 96%.
In turn, `O=C1[C@@H]2C3C=CC(O3)[C@@H]2C(=O)N1c1ccccc1` came in with a GFP response relative to DMSO of 107%.
In turn, `CCOC(=O)C1CCCN(c2nc3c(C)cccn3c(=O)c2/C=C(\C#N)C(=O)NCc2ccco2)C1` (stereo not given) came in with a GFP response relative to DMSO of 102%.
On the same count and under the same terms, the result for `CCOC(=O)/C=C1\SCC(=O)N1Cc1nnc(-c2ccccc2Br)o1` reads 89.6%; that for `O=C(Nc1c2c(nn1-c1ccccc1)CS(=O)C2)c1ccco1` (stereo not given), 96%.
The same measure, in the same setting: with `CCn1c(=O)c(C(=O)NCCc2ccccc2)c(O)c2ccccc21` the figure was 96%; with `CN1CCN(C(c2ccc(C(F)(F)F)cc2)c2ccc3cccnc3c2O)CC1` (stereo not given), 190%; with `COc1ccc(C2N(c3ccc(Cl)cc3)N=C(C(C)=O)N(C)N2C(C)=O)cc1` (stereo not given), 101%.
Same read-out and setting: with `COC(=O)CCS(=O)(=O)c1nc(-c2ccccc2)cc(C(F)(F)F)n1` the figure was 161%; with `CCc1ccc(OCC(=O)NNC(=S)NC(=O)C2CC2)c(Br)c1`, 164%.
Take `Cc1cccc(Cn2cc(/C=C/[N+](=O)[O-])c3ccccc32)c1`: the GFP response relative to DMSO turned out to be 107%.
Same read-out and setting: with `CCc1ccc2c(c1)C1(NN=C(c3cccc4ccccc34)S1)C(=O)N2` (stereo not given) the figure was 105%.
Still for that read-out and setting: with `N#C/C(=C\c1c(N2CCCCCC2)nc2ccccn2c1=O)C(=O)NCc1ccco1` the figure was 96%; with `CCOC(=O)C(=CNNc1ccccc1)C(=O)OCC`, 133%.
In turn, `O=C(O)Cn1cc(/C=C/[N+](=O)[O-])c2ccccc21` yielded a GFP response relative to DMSO of 101%.
Compound `N#C/C(C(=O)Nc1ccc(Cl)cc1)=C(/S)Nc1ccccc1` registered a GFP response relative to DMSO of 104%.
Same read-out and setting: with `CCCc1[nH]nc2c1C(c1ccc(OC)c(Cn3nnc4ccccc43)c1)C(C#N)=C(N)O2` (stereo not given) the figure was 102%; with `COc1ccc(-c2csc(Nc3ncccc3C)n2)cc1`, 104%; with `Cc1ccccc1C(=O)NNC(=S)NC(=O)c1ccc(Cl)cc1Cl`, 124%.
Still for that read-out and setting: with `O=C(NC(c1ccccc1)C(Cl)Cl)c1ccccc1` (stereo not given) the figure was 104%; with `Cc1ccc2nc(Cl)c3nnnn3c2c1`, 153%.
Still for that read-out and setting: the result for `CN1C(=O)c2cccc3c(Cl)ccc(c23)C1=O` reads 107%; that for `Cc1nc2c(-c3ccc(F)cc3)cnn2c(N)c1-c1ccccc1`, 97.5%.
In turn, `COc1ccc(C2CC(c3c(-c4ccccc4)c4cc(Cl)ccc4[nH]c3=O)=NN2S(C)(=O)=O)cc1` (stereo not given) had a GFP response relative to DMSO of 97.6%.
Same read-out and setting: with `O=C(N/N=C\c1ccc(F)cc1)c1cc(OCC(F)(F)F)ccc1OCC(F)(F)F` the figure was 95%.

Still in this assay, the particulars now being: S. cerevisiae LAP4-GFP strain, 3 h, measured here: mother cell gate response, at 10 µM, stronger effect = higher value, 100 means same as DMSO control.
Consider `Cc1ccc(/C=C/C(=O)c2ccc([N+](=O)[O-])o2)cc1`, for which the GFP response relative to DMSO was determined as 85.2%.
Consider `CCCN1CCc2c(sc(NC(=S)NC(=O)c3ccccc3)c2C#N)C1`, for which the GFP response relative to DMSO is 120%.
Same read-out and setting: with `O=C(CN1CCN(Cc2ccccc2Cl)C1=O)NC1CCCCCCC1` the figure was 95.1%; with `O=c1oc(/C=C/c2ccc([N+](=O)[O-])s2)nc2ccccc12`, 189%.
On the same count and under the same terms, with `COc1ccccc1Oc1ccc(S(=O)(=O)N2CCCC2)cc1` the figure was 95.2%.
Consider `COc1ccc(C(=O)Nc2c(N)nc[nH]c2=O)cc1`, for which the GFP response relative to DMSO worked out at 97.3%.
In turn, `Cc1[nH]n(-c2ncc(-c3ccccc3)s2)c(=O)c1C(c1ccc(Cl)cc1)C(C#N)C#N` (stereo not given) came in with a GFP response relative to DMSO of 159%.
On to `COc1ccc(-c2cc3cc(C(=O)O)ccn3c2C(=O)c2ccccc2)cc1`, for which the GFP response relative to DMSO worked out at 108%.
On the same count and under the same terms, the result for `CCOC(=O)c1ccc(NC(=O)CCc2nc(-c3ccc(Cl)cc3)no2)cc1` reads 100%; that for `CS(=O)(=O)N1N=C(c2ccco2)CC1c1ccc(Br)cc1` (stereo not given), 103%.
Same read-out and setting: with `O=C(O)c1ccc2c3c(ncnc13)-c1ccccc1C2=O` the figure was 134%; with `CCN(CC)C(=O)c1ccc2c3c(cccc13)C(=O)N(CCc1ccc(OC)c(OC)c1)C2=O`, 109%; with `Oc1cccc(/C=N/c2c(-c3ccco3)nc3ccccn23)c1`, 94.6%.
In the case of `O=C(Nc1nccs1)C(c1ccccc1)N1CCCCC1` (stereo not given), the GFP response relative to DMSO amounted to 93.1%.
On to `CCN1/C(=C/c2ccc3cc(C)ccc3[n+]2CC)Sc2ccc3sccc3c21`, for which the GFP response relative to DMSO was found to be 287%.
The compound `COCCCN(C(=O)c1ccco1)c1nc(-c2cc(OC)ccc2OC)cs1` yielded a GFP response relative to DMSO of 100%.
`O=C1[C@@H]2C3C=CC(O3)[C@@H]2C(=O)N1c1ccccc1` gave a GFP response relative to DMSO of 109%.
`CCOC(=O)C1CCCN(c2nc3c(C)cccn3c(=O)c2/C=C(\C#N)C(=O)NCc2ccco2)C1` (stereo not given) had a GFP response relative to DMSO of 99.5%.
`CCOC(=O)/C=C1\SCC(=O)N1Cc1nnc(-c2ccccc2Br)o1` displayed a GFP response relative to DMSO of 90.8%.
The compound `O=C(Nc1c2c(nn1-c1ccccc1)CS(=O)C2)c1ccco1` (stereo not given) gave a GFP response relative to DMSO of 95.4%.
The same measure, in the same setting: the result for `CCn1c(=O)c(C(=O)NCCc2ccccc2)c(O)c2ccccc21` reads 97.4%; that for `CN1CCN(C(c2ccc(C(F)(F)F)cc2)c2ccc3cccnc3c2O)CC1` (stereo not given), 218%.
Same read-out and setting: with `COc1ccc(C2N(c3ccc(Cl)cc3)N=C(C(C)=O)N(C)N2C(C)=O)cc1` (stereo not given) the figure was 103%; with `COC(=O)CCS(=O)(=O)c1nc(-c2ccccc2)cc(C(F)(F)F)n1`, 170%; with `CCc1ccc(OCC(=O)NNC(=S)NC(=O)C2CC2)c(Br)c1`, 203%.
As to `Cc1cccc(Cn2cc(/C=C/[N+](=O)[O-])c3ccccc32)c1`, the GFP response relative to DMSO is 114%.
On the same count and under the same terms, the result for `CCc1ccc2c(c1)C1(NN=C(c3cccc4ccccc34)S1)C(=O)N2` (stereo not given) reads 114%; that for `N#C/C(=C\c1c(N2CCCCCC2)nc2ccccn2c1=O)C(=O)NCc1ccco1`, 92.9%; that for `CCOC(=O)C(=CNNc1ccccc1)C(=O)OCC`, 140%.
As to `O=C(O)Cn1cc(/C=C/[N+](=O)[O-])c2ccccc21`, the GFP response relative to DMSO came out at 100%.
Same read-out and setting: with `N#C/C(C(=O)Nc1ccc(Cl)cc1)=C(/S)Nc1ccccc1` the figure was 104%; with `CCCc1[nH]nc2c1C(c1ccc(OC)c(Cn3nnc4ccccc43)c1)C(C#N)=C(N)O2` (stereo not given), 103%.
On the same count and under the same terms, the result for `COc1ccc(-c2csc(Nc3ncccc3C)n2)cc1` reads 109%; that for `Cc1ccccc1C(=O)NNC(=S)NC(=O)c1ccc(Cl)cc1Cl`, 140%.
`O=C(NC(c1ccccc1)C(Cl)Cl)c1ccccc1` (stereo not given) gave a GFP response relative to DMSO of 93.4%.
`Cc1ccc2nc(Cl)c3nnnn3c2c1` displayed a GFP response relative to DMSO of 270%.
Compound `CN1C(=O)c2cccc3c(Cl)ccc(c23)C1=O` yielded a GFP response relative to DMSO of 107%.
Turning to `Cc1nc2c(-c3ccc(F)cc3)cnn2c(N)c1-c1ccccc1`, the GFP response relative to DMSO came to 100%.
The same measure, in the same setting: with `COc1ccc(C2CC(c3c(-c4ccccc4)c4cc(Cl)ccc4[nH]c3=O)=NN2S(C)(=O)=O)cc1` (stereo not given) the figure was 97.2%; with `O=C(N/N=C\c1ccc(F)cc1)c1cc(OCC(F)(F)F)ccc1OCC(F)(F)F`, 99.5%.
